High-throughput results as filed in PubChem.
MC4R antag cAMP: blocks human MC4R cAMP signaling | P32245 | MC4R-expressing cells, MTII-stimulated cAMP, LANCE TR-FRET | inhibition, % at 6.5 µM | 0.48% of 360,000 active | AID 540295;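 active = inhibition above its plate's cutoff, the mean of tested wells on that plate plus 3 SD, cut at about 29% in these data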
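Material: U2OS-MC4R stable cell line | Reagent: Melanotan II challenge after compound preincubation | Doses: One concentration, 6.5 µM nominal | Incubation: 30-min compound preincubation, 1-h Melanotan II challenge, 1-h detection, room temperature | Signal: TR-FRET cAMP assay | Replicates: One well per compound, no replicates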
NR1D1 modulator: modulates human Rev-erb alpha binding to DNA; P20393; Rev-erbα–FITC-DNA binding, fluorescence polarization, 90 min; activity, % at 10 µM; 0.79% of 370,000 active; AID 1259318;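 active = activity above about 14%, limit read from the data; passing the limit was not always enough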
NR2E3 ag-1: activates human NR2E3 receptor. inhibition of corepressor binding, % at 3.98 µM. AID 602229. CHO-S Gal4-NCOR/VP16-NR2E3 two-hybrid, luciferase. 0.35% of 360,000 active;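 active = inhibition above the mean of all tested compounds plus 3 SD, cut at about 70% in these data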;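 note: higher means lower luciferase signal from less NR2E3 corepressor binding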
Target sequence (Q9Y5X4 whole entry, looked up, the tested form may be a part): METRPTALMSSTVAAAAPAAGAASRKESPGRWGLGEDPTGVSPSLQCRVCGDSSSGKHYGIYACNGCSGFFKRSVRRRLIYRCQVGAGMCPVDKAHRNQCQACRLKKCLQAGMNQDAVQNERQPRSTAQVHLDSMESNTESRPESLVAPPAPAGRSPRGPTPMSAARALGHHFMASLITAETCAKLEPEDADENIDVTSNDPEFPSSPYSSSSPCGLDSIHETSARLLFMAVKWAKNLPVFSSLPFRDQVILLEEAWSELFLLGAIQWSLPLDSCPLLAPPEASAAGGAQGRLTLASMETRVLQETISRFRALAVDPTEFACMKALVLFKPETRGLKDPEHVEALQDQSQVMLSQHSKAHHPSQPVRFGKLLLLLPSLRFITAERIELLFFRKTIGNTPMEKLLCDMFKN
MC4R barr agon: activates human MC4R beta-arrestin recruitment | activation, % at 8.9 µM | 0.98% of 360,000 active | U2OS MC4R beta-arrestin complementation, luminescence; percent of melanotan II response, DMSO zero | P32245;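 active = activation above a per-plate cutoff, the mean activation of sample wells on that plate plus 3 SD, cut at about 8% in these data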
NR2E3 ag-2: agonists of human nuclear receptor NR2E3. Q9Y5X4. GST-NR2E3/biotin-RetCOR TR-FRET, 1536-well. inhibition of corepressor binding, % at 4.78 µM. 0.12% of 320,000 active;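 active = percent inhibition above the cutoff of mean plus 3 SD of all tested compounds, set per screening campaign, cut at about 20% in these data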
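Test system – NR2E3–RetCOR corepressor complex · Quantity – NR2E3 fusion 1.35 nM · Buffer or medium – Tris pH 7.5 · Incubation – Compound–protein incubation for 5 h at 4 °C · Technique – TR-FRET, Eu(K)-anti-GST donor, streptavidin-D2 acceptor, ex 340, em 617/671 nm · Evaluation – percent inhibition of 671/617 nm emission ratio versus biotin and DMSO controls · Plate – 1536-well format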
PG9 binder: small molecules binding HIV-1 gp120 antibody PG9. inhibition, % at 6.7 µM. 0.43% of 360,000 active. TR-FRET gp120-PG9 antibody binding; in the data active = inhibition above about 8.5%
PG9 binder conf: confirmation of small molecules binding HIV-1 gp120 antibody PG9; shares compounds with PG9 binder; TR-FRET PG9 antibody binding, biochemical; inhibition, % at 6.7 µM; 90% of 1,500 active; AID 651571; in the data active = inhibition above about 9%
PGV04 Ab binding: PGV04 control antibody binding, counter-screen; AID 651604; TR-FRET PGV04 antibody-gp120 binding, biochemical; shares compounds with PG9 binder; 95% of 1,500 active; inhibition, % at 6.7 µM; in the data active = inhibition above about 9.5%
PG9 bind DR: small molecules binding HIV-1 gp120 antibody PG9 | AID 651848 | IC50, µM | 95 tested, under 10 active | shares compounds with PG9 binder | TR-FRET PG9 antibody-gp120 binding inhibition; in the data active = IC50 below about 10 µM
PGV04 binding DR: counter-screen for PG9 binders: binding to control antibody PGV04; AID 651937; IC50, µM; shares compounds with PG9 binder; TR-FRET binding to control antibody PGV04; 20% of 95 active
PG126 DR counter: binds control antibody PG126 in PG9 counter-screen; shares compounds with PG9 binder; TR-FRET binding to antibody PG126, counterscreen; IC50, µM; 20% of 95 active; AID 651939
Each line names hits and unclear results; the compound was inactive in the other large screens (follow-up assays come after a bar, where shown). A selection: hits, their analogues and other compounds. The true share with any hit is near 2.7%. Cut-off read from the data, not from the text of the source, unless noted: active = IC50 below about 9 µM; inactive = the rest.

CCCc1nnc(NC(=S)Nc2ccccc2)s1	PG9 binder 11 | PG9 binder conf 10 | PGV04 Ab binding 13
CC(=O)Nc1ccc(-c2cc(-c3ccccc3)nc(-c3ccccc3)n2)cc1	none
CCN(CC(=O)Nc1ccc(NC(C)=O)cc1)C(=O)CSc1ncnc2sc(C)c(C)c12	PG9 binder 11.3 | PG9 binder conf inactive | PGV04 Ab binding 24.4
CCOC(=O)c1cc2sc(C)cc2n1CC(=O)Nc1cccc(C)c1C	PG9 binder 11.2 | PG9 binder conf 11.0 | PGV04 Ab binding 17.1
O=C(Nc1ccc2c(c1)C(=O)NC2=O)c1cccc(Cl)c1	PG9 binder 17 | PG9 binder conf 28 | PGV04 Ab binding 47
CON(c1nc(Cl)nc(N(C)C)n1)S(=O)(=O)c1ccc(C)cc1	PG9 binder 10 | PG9 binder conf inactive | PGV04 Ab binding inactive
COc1ccc(C(C(=O)NCc2ccccc2)N(Cc2ccco2)C(=O)c2snc(C(N)=O)c2N)cc1 (centres undefined)	none
Cc1cc2ccccc2n1CCNC(=O)C1CCCC1	none
CCc1ccc2oc(C(=O)Nc3ccc(S(N)(=O)=O)cc3)c(C)c2c1	PG9 binder 10.0 | PG9 binder conf 14.6 | PGV04 Ab binding 20.9
O=C(c1ccco1)N1CCN(S(=O)(=O)c2ccc(Br)cc2)CC1	none
Cc1cc2ccccc2n1CCNC(=O)C1CCCCC1	PG9 binder 11 | PG9 binder conf inactive | PGV04 Ab binding inactive | PG9 bind DR inactive | PGV04 binding DR inactive | PG126 DR counter inactive
CCn1nc(NC(=O)c2ccncc2)c2cc3cccc(C)c3nc21	none
CCOC(=O)c1cnc2c(Cl)cc(Cl)cc2c1NCCOCCO	PG9 binder 13.0 | PG9 binder conf 9.7 | PGV04 Ab binding 12.1
CCC(C)NC(=O)c1c(N)n(/N=C/c2ccccn2)c2nc3ccccc3nc12 (centres undefined)	none
CC(=O)Nc1ccc(S(=O)(=O)Nc2nc3cc4c(cc3nc2Cl)OCCO4)cc1	PG9 binder 13.4 | PG9 binder conf 26.3 | PGV04 Ab binding 35.3
Cc1ccc(Nc2nnc(SCn3nnc4ccccc4c3=O)s2)cc1	none (no result: NR1D1 modulator)
Cc1ccc(CNC(=O)c2cc3c(s2)CS(=O)(=O)C3)cc1	none
COc1ccc(C(=O)Nc2nnc(Cc3ccc(OC)c(OC)c3)s2)cc1	PG9 binder 9.5 | PG9 binder conf 10.9 | PGV04 Ab binding 19.6
CS(=O)(=O)N1CCC(C(=O)Nc2cccc(Cl)c2Cl)CC1	none
Cc1cc(C)c(C#N)c(SCC(=O)Nc2ccccc2C)n1	none
O=S(=O)(NC1CC1)c1ccc(S(=O)(=O)N2CCCC(c3nc(-c4cccnc4)no3)C2)cc1 (centres undefined)	none
COc1ccc2nc(-c3ccccc3)[nH]c(=O)c2c1	PG9 binder 53.6 (no result: NR2E3 ag-2) | PG9 binder conf 67.9 | PGV04 Ab binding 76.5
COc1cccc(CNC(=O)c2ccc(C)c(S(=O)(=O)N3CCOCC3)c2)c1	none
C[C@]12c3[nH]c4ccccc4c3CCN1C(=O)C(CC(=O)NCCCn1ccnc1)C[C@@H]2C(=O)N1CCOCC1 (some centres undefined)	PG9 binder 15 (no result: NR2E3 ag-2) | PG9 binder conf inactive | PGV04 Ab binding 9.3
CN(Cc1c(O)ccc2c1oc(=O)c1ccccc12)C1CCCCC1	PG9 binder 9.9 | PG9 binder conf 11.7 | PGV04 Ab binding 16.7
Fc1ccc2nc(Nc3nc4c(F)cccc4s3)sc2c1	PG9 binder 11 | PG9 binder conf 14 | PGV04 Ab binding 21
CCCCOc1ccc(C(=O)Nc2ccc3c(c2)C(=O)NC3=O)cc1	PG9 binder 21 | PG9 binder conf inactive | PGV04 Ab binding 11
NC(=O)Cn1cc(/C=N/NC(=O)c2ccc(Cn3cc(Cl)cn3)o2)c(-c2ccccc2)n1	none (no result: NR2E3 ag-2)
CC(C)N1C(=S)SC(C)(C)C1n1oc(=O)n(-c2cccc(Cl)c2)c1=O (centres undefined)	none
COc1ccc(N2CCN(C(=O)c3ccc4c(=O)n(CCc5ccc(OC)c(OC)c5)c(=O)[nH]c4c3)CC2)cc1	none
COc1cccc(N2CC(=O)Nc3c(oc4nc(-c5ccccc5)cc(C)c34)C2=O)c1	none
COc1ccc(/C=N/N2CCN(C3c4ccccc4-c4ccccc43)CC2)cc1OC	none
CCOC(=O)c1c(C)[nH]c(C(=O)CSc2nccc(C)n2)c1C	PG9 binder 22 | PG9 binder conf 24 | PGV04 Ab binding 41
CC(=O)Nc1ccc(S(=O)(=O)Nc2nc3ccccc3nc2Cl)cc1	PG9 binder 16.6 | PG9 binder conf 25.3 | PGV04 Ab binding 31.7
Cc1sc(NC(=O)CSc2nnc(COc3ccccc3)n2C)c(C#N)c1C	none
Cc1nnc(N2C(=O)C(O)=C(C(=O)c3ccco3)C2c2ccc(F)cc2)s1 (centres undefined)	none
CN(C)C(=O)c1ccc(NC(=O)COC(=O)c2cc(S(=O)(=O)N(C)C)ccc2N2CCCC2)cc1	none
O=C(Nc1cccc(Cl)c1Cl)C1CCN(c2ncccn2)CC1	PG9 binder 9.2 | PG9 binder conf 12.7 | PGV04 Ab binding 13.7
O=C(CCn1c(=O)c2ccccc2n(Cc2ccccc2)c1=O)NCc1ccc2c(c1)OCO2	PG9 binder 13.0 | PG9 binder conf 23.8 | PGV04 Ab binding 41.9
O=c1c2ccc(Cl)cc2[nH]c(=S)n1Cc1cccnc1	PG9 binder 14.1 | PG9 binder conf 11.9 | PGV04 Ab binding 13.9
Cc1cc(NC(=O)CSc2nc(C3CC3)nc3sc(C)c(C)c23)no1	PG9 binder 8.9 | PG9 binder conf 13 | PGV04 Ab binding 12 | PG9 bind DR inactive | PGV04 binding DR inactive | PG126 DR counter inactive
O=C(NCc1ccc(F)cc1)C(c1ccc(F)cc1)N(C(=O)c1csnn1)C1CC1 (centres undefined)	none
COc1ccc(C)cc1S(=O)(=O)N(C)CC(=O)NCc1ccco1	none
O=C(COC(=O)c1ccccc1O)NNC(=O)c1ccc(Br)cc1	PG9 binder 9.5 (no result: NR2E3 ag-2) | PG9 binder conf 13.9 | PGV04 Ab binding 25.2
CCc1nc(N)c(C#N)c(-c2cccc3ccccc23)c1C	PG9 binder 15 | PG9 binder conf 21 | PGV04 Ab binding 29
COCCNC(=O)CSc1cc(-c2ccccc2)c2ccc(OC)cc2n1	PG9 binder 15.8 | PG9 binder conf 21.4 | PGV04 Ab binding 25.5
